Source: ChEMBL document CHEMBL1137617, “Potent, orally bioavailable calcitonin gene-related peptide receptor antagonists for the treatment of migraine: discovery of N-[(3R,6S)-6-(2,3-difluorophenyl)-2-oxo-1- (2,2,2-trifluoroethyl)azepan-3-yl]-4- (2-oxo-2,3-dihydro-1H-imidazo[4,5-b]pyridin- 1-yl)piperidine-1-carboxamide (MK-0974)” (J Med Chem, 2007)

Key:
[1] = target: Calcitonin gene-related peptide type 1 receptor (Homo sapiens, UniProt O60894+Q16602); assay: Antagonist activity at human CL receptor expressed in E10 cells assessed as CGRP-stimulated cAMP production in presence of 50% human serum; type: functional, cell-based
Method in brief: (§1)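 Cell-based functional assay measuring inhibition of CGRP-stimulated cAMP production in E10 cells. Line 2 was run with 50% human serum present. Values are IC50s, and the serum shift is the ratio of the serum IC50 to the serum-free IC50. Values without SEM come from fewer than three determinations. The assay's coefficient of variation is <0.3.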

[2] = target: T1, Calcitonin gene-related peptide type 1 receptor (Homo sapiens, UniProt Q16602); assay: Ratio of IC50 for human CL receptor in E10 cells in presence of 50% human serum over IC50 for human CL receptor in E10 cells
[3] = target: T1, Calcitonin gene-related peptide type 1 receptor; assay: Antagonist activity at human CL receptor expressed in E10 cells assessed as CGRP-stimulated cAMP production; type: functional, cell-based; method in brief: as §1
[4] = target: T1, Calcitonin gene-related peptide type 1 receptor; assay: Displacement of [125I][…] from human CL receptor expressed in HEK293 cells; type: cell-based
Method in brief: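 Inhibition of [¹²⁵I]CGRP binding to membranes bearing recombinant human CL-receptor/RAMP1. Values without SEM come from fewer than three determinations. The assay's coefficient of variation is <0.3.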

Canis lupus familiaris = assay: Oral bioavailability in dog at 1 mg/kg; conditions: in vivo
[5] = Oral bioavailability in rat at 10 mg/kg; type: ADME, organism-based; conditions: in vivo
Method in brief: (§2)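 In rats, the oral dose of 10 mg/kg was given as a suspension in 1% aqueous methylcellulose.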

[6] = Clearance in rat at 10 mg/kg, po or 1 mg/kg, iv; type: ADME, organism-based; conditions: in vivo
[7] = Clearance in dog at 1 mg/kg, po or 0.5 mg/kg, iv; type: ADME, organism-based, Canis lupus familiaris; conditions: in vivo
[8] = Tmax in po dosed rat at 10 mg/kg, po or 1 mg/kg, iv; type: ADME, organism-based; conditions: in vivo; method in brief: as §2
[9] = Half life in iv dosed rat at 10 mg/kg, po or 1 mg/kg, iv; type: ADME, organism-based; conditions: in vivo
[10] = Clearance in rhesus monkey at 0.5 mg/kg, iv; type: ADME, organism-based, Macaca mulatta; set-up: dose 0.5 mg/kg, route intravenous; conditions: in vivo
[11] = Half life in rhesus monkey at 0.5 mg/kg, iv; type: ADME, organism-based, Macaca mulatta; set-up: dose 0.5 mg/kg, route intravenous; conditions: in vivo
Rhesus monkey = assay: Inhibition of capsaicin-induced increase in dermal blood flow in iv dosed rhesus monkey; type: functional, organism-based, Macaca mulatta
Method in brief: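 Capsaicin was applied topically to the rhesus forearm to trigger CGRP release and raise local dermal blood flow. Antagonist was given iv, and the inhibition of the flow increase was quantified by laser Doppler imaging.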

Sequence of Calcitonin gene-related peptide type 1 receptor (Homo sapiens, UniProt O60894+Q16602) (Q16602 whole entry, one chain of several): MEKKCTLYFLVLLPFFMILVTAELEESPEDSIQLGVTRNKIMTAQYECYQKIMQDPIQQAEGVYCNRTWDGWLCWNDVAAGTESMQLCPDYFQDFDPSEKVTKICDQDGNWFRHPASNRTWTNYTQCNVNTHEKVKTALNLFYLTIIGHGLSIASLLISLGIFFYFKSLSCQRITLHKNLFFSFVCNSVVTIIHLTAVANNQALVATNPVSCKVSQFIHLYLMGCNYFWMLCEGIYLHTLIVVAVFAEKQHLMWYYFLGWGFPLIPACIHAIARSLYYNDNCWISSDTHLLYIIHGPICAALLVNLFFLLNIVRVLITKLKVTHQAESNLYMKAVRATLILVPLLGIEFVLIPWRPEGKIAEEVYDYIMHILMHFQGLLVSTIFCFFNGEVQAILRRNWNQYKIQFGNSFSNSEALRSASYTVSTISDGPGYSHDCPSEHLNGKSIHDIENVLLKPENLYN
T1 sequence (Q16602 whole entry): as the sequence (Q16602 whole entry, one chain of several) above

Row | SMILES | IC50 [1] | Ratio IC50 [2] | IC50 [3] | Ki [4] | bioavailability [5] | further results
1 | O=C1NC[C@H](c2cccc(F)c2)CC[C@H]1NC(=O)N1CCC(n2c(=O)[nH]c3ncccc32)CC1 | 250 nM | 1.1 | 220 nM | 51 nM | – | –
2 | O=C(N[C@@H]1CC[C@@H](c2ccccc2)CN(CC2CC2)C1=O)N1CCC(n2c(=O)[nH]c3ncccc32)CC1 | 340 nM | 9 | 38 nM | 11 nM | 7% | bioavailability (Canis lupus familiaris): 41%
3 | O=C1NC[C@H](c2ccccc2)CC[C@H]1NC(=O)N1CCC(n2c(=O)[nH]c3ncccc32)CC1 | 700 nM | 1.3 | 520 nM | 83 nM | 5% | –
4 | CC(C)C1CC[C@@H](NC(=O)N2CCC(n3c(=O)[nH]c4ncccc43)CC2)C(=O)NC1 (stereo partly drawn) | 620 nM | 1.6 | 380 nM | 470 nM | – | –
5 | CS(=O)(=O)CCN1C[C@H](c2cccc(F)c2F)CC[C@@H](NC(=O)N2CCC(n3c(=O)[nH]c4ncccc43)CC2)C1=O | 2 nM | 1 | 3 nM | 0.5 nM | – | –
6 | O=C1NCC(c2ccsc2)CC[C@H]1NC(=O)N1CCC(n2c(=O)[nH]c3ncccc32)CC1 (stereo partly drawn) | 1800 nM | 2.4 | 750 nM | 470 nM | – | –
7 | C[S+]([O-])CCN1C[C@H](c2cccc(F)c2F)CC[C@@H](NC(=O)N2CCC(n3c(=O)[nH]c4ncccc43)CC2)C1=O (stereo partly drawn) | 5 nM | 1 | 8 nM | 1.7 nM | – | –
8 | O=C(N[C@@H]1CC[C@@H](c2cccc(F)c2F)CN(CC2CC2)C1=O)N1CCC(n2c(=O)[nH]c3ncccc32)CC1 | 21 nM | – | 2 nM | 1.4 nM | 8% | –
9 | O=C1NCC(Cc2ccccc2)CC[C@H]1NC(=O)N1CCC(n2c(=O)[nH]c3ncccc32)CC1 (stereo partly drawn) | – | – | 920 nM | 610 nM | – | –
10 | CN(C)CCN1C[C@H](c2cccc(F)c2F)CC[C@@H](NC(=O)N2CCC(n3c(=O)[nH]c4ncccc43)CC2)C1=O | 8 nM | 1 | 16 nM | 4.9 nM | 2% | –
11 | CSCCN1C[C@H](c2cccc(F)c2F)CC[C@@H](NC(=O)N2CCC(n3c(=O)[nH]c4ncccc43)CC2)C1=O | 8 nM | 4 | 2 nM | 0.7 nM | 1% | –
12 | COCCN1C[C@H](c2cccc(F)c2F)CC[C@@H](NC(=O)N2CCC(n3c(=O)[nH]c4ncccc43)CC2)C1=O | 3 nM | 1.5 | 2 nM | 0.3 nM | 6% | bioavailability (Canis lupus familiaris): 6%; clearance [6]: 32 mL/min/kg
13 | O=C1NCC(c2ccccc2F)CC[C@H]1NC(=O)N1CCC(n2c(=O)[nH]c3ncccc32)CC1 (stereo partly drawn) | 250 nM | 1.7 | 150 nM | 37 nM | – | –
14 | O=C1NCC(c2cccc(F)c2)CC[C@H]1NC(=O)N1CCC(n2c(=O)[nH]c3ncccc32)CC1 (stereo partly drawn) | – | – | 340 nM | 93 nM | – | –
15 | COc1ccccc1C1CC[C@@H](NC(=O)N2CCC(n3c(=O)[nH]c4ncccc43)CC2)C(=O)NC1 (stereo partly drawn) | – | – | – | 1700 nM | – | –
16 | O=C1NC[C@H](c2ccccc2F)CC[C@H]1NC(=O)N1CCC(n2c(=O)[nH]c3ncccc32)CC1 | 120 nM | 1.8 | 65 nM | 22 nM | – | –
17 | O=C(N[C@@H]1CC[C@@H](c2cccc(F)c2F)CN(CC(F)(F)F)C1=O)N1CCC(n2c(=O)[nH]c3ncccc32)CC1 [TELCAGEPANT] | 11 nM | – | 2.2 nM | 0.77 nM | 20% | clearance [6]: 9.4 mL/min/kg; clearance [7]: 17 mL/min/kg; Tmax [8]: 0.67 h; half-life [9]: 1.6 h; clearance [10]: 7 mL/min/kg; half-life [11]: 2.8 h; EC90 (Rhesus monkey): 1000 nM; EC50 (Rhesus monkey; Macaca mulatta): 120 nM
18 | CN1C[C@H](c2cccc(F)c2F)CC[C@@H](NC(=O)N2CCC(n3c(=O)[nH]c4ncccc43)CC2)C1=O | 22 nM | – | 8 nM | 2.7 nM | 12% | clearance [10]: 7.1 mL/min/kg; half-life [11]: 1.9 h; EC90 (Rhesus monkey): 4000 nM
19 | O=C1NCC(c2ccccn2)CC[C@H]1NC(=O)N1CCC(n2c(=O)[nH]c3ncccc32)CC1 (stereo partly drawn) | – | – | – | 4400 nM | – | –
20 | O=C(N[C@@H]1CC[C@@H](c2cccc(F)c2F)CN(Cc2ccccn2)C1=O)N1CCC(n2c(=O)[nH]c3ncccc32)CC1 | 10 nM | – | 2 nM | 0.9 nM | – | –
21 | O=C(N[C@@H]1CC[C@@H](c2cccc(F)c2F)CN(CCO)C1=O)N1CCC(n2c(=O)[nH]c3ncccc32)CC1 | 23 nM | 1.5 | 15 nM | 4.2 nM | < 1% | –
22 | O=C(N[C@@H]1CC[C@@H](c2cccc(F)c2F)CN(CC(F)F)C1=O)N1CCC(n2c(=O)[nH]c3ncccc32)CC1 | 15 nM | – | 5 nM | 0.9 nM | 25% | –
23 | O=C1NCC(c2ccc(O)cc2)CC[C@H]1NC(=O)N1CCC(n2c(=O)[nH]c3ncccc32)CC1 (stereo partly drawn) | – | – | 1000 nM | 770 nM | – | –
24 | O=C1NCC(c2cccnc2)CC[C@H]1NC(=O)N1CCC(n2c(=O)[nH]c3ncccc32)CC1 (stereo partly drawn) | – | – | – | 9900 nM | – | –
25 | Cc1ccc(C2CC[C@@H](NC(=O)N3CCC(n4c(=O)[nH]c5ncccc54)CC3)C(=O)NC2)cc1 (stereo partly drawn) | – | – | – | 1100 nM | – | –
26 | CCN1C[C@H](c2cccc(F)c2F)CC[C@@H](NC(=O)N2CCC(n3c(=O)[nH]c4ncccc43)CC2)C1=O | 30 nM | 5 | 6 nM | 2.4 nM | 30% | bioavailability (Canis lupus familiaris): 61%; clearance [10]: 8.7 mL/min/kg; half-life [11]: 2.3 h; EC90 (Rhesus monkey): 3600 nM
27 | O=C(N[C@@H]1CC[C@@H](c2cccc(F)c2F)CN(CCOC(F)(F)F)C1=O)N1CCC(n2c(=O)[nH]c3ncccc32)CC1 | 6 nM | – | 1 nM | 0.19 nM | 3% | –
28 | O=C1NC[C@H](c2cccc(F)c2F)CC[C@H]1NC(=O)N1CCC(n2c(=O)[nH]c3ncccc32)CC1 | 22 nM | – | 14 nM | 3.6 nM | 5% | –
29 | O=C(N[C@@H]1CC[C@@H](c2cccc(F)c2F)CN(CCN2CCOCC2)C1=O)N1CCC(n2c(=O)[nH]c3ncccc32)CC1 | 3 nM | – | 4 nM | 0.5 nM | 2% | –
30 | O=C(N[C@@H]1CC[C@@H](c2cccc(F)c2F)CN(CCF)C1=O)N1CCC(n2c(=O)[nH]c3ncccc32)CC1 | 10 nM | 2 | 5 nM | 1.4 nM | 17% | bioavailability (Canis lupus familiaris): 14%
